The source of these data is ChEMBL document CHEMBL1157821, “In vitro photodynamic therapy and quantitative structure-activity relationship studies with stable synthetic near-infrared-absorbing bacteriochlorin photosensitizers” (J Med Chem, 2010).

For data set [1], the system named is HeLa. Put plainly: Photocytotoxicity against human HeLa cells after 24 hrs by MTT assay in presence of 10 J/cm2 laser. The data set is classed as functional. The note with it: light or radiation study, read-out: LD50 (the source's name). The essentials:
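HeLa cells (5000/well) grown 24 h, then incubated 24 h with bacteriochlorin at 0.001–10 μM in complete RPMI with 10% serum (DMSO ≤0.2%). Medium replaced, then 10 J/cm2 of 732 nm laser light given (780 nm LED, 50 mW/cm2, for one compound). MTT (4 h, 562 nm) 24 h later. Survival is relative to untreated controls. LD50 in nM. Experiments done in triplicate.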
For orientation: Tetrazolium assays rely on reduction of a dye to a coloured formazan, in cell work by metabolically active cells.

Data set [2] in a line: Octanol-water partition coefficient, log P by stir-flask method. The class given is physicochemical. A digest of the protocol:
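About 2 mL octanol and 2 mL water were pre-stirred 3 h at room temperature. Under 0.5 mg bacteriochlorin was added and stirred 24 h at 100–200 rpm, then the phases settled for 30 min. An aliquot of each phase was diluted in DMSO and the Qy(0,0) absorbance ratio (octanol/water) was taken. A phase with no detectable compound was set at A=0.001 as a bound.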

For data set [3], the system named is HeLa. Put plainly: Cellular uptake in human HeLa cells measured per mg of protein at 20.5 uM after 24 hrs by fluorescence measurements. The data set is classed as ADME, cell-based. The essentials:
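HeLa in RPMI with 10% heat-inactivated FBS, 5000 cells/well, grown 24 h, then given bacteriochlorin in complete medium (DMSO ≤0.2%) for 24 h. Cells were rinsed with warm PBS and lysed in SOLVABLE, 37 °C, 2 h. Fluorescence was read at ex 402/em 730 nm against per-compound calibration curves and normalized to BCA protein, giving nmol per mg protein. Three repeats.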

Data set [4] deals with HeLa. Put plainly: Cellular uptake in human HeLa cells assessed as localization to lysosomes at 1 uM after 24 hrs by confocal fluorescence microscopy. The class given is ADME, cell-based. The essentials:
(§1)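 HeLa plated in 35 mm dishes, attached overnight, then given 1 μM bacteriochlorin in complete medium for 24 h. After a PBS wash, cells got 5 μg/mL LysoTracker green DND-26, MitoTracker green FM or ER-Tracker green for 30 min at 37 °C, then were washed again. Confocal imaging used 488 nm excitation, 515 ± 10 nm (tracker) or >580 nm (bacteriochlorin) emission, and a 63× water objective.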

Data set [5] has as its system HeLa. Put plainly: Cellular uptake in human HeLa cells assessed as localization to endoplasmic reticulum at 1 uM after 24 hrs by confocal fluorescence microscopy. The data set is classed as ADME, cell-based. The essentials: as §1
Data set [6] deals with HeLa. Put plainly: Cellular uptake in human HeLa cells assessed as localization to mitochondria at 1 uM after 24 hrs by confocal fluorescence microscopy. The class given is ADME, cell-based. A digest of the protocol: as §1

Each structure is given as a SMILES string.

For the compound `CC1(C)Cc2cc3[nH]c(cc4nc(cc5[nH]c(cc1n2)cc5C(=O)O)CC4(C)C)cc3C(=O)O`, the CC50 in data set [1] came to 4000 nM. In data set [2] (read-out: logP), the logP (in general, the decadic logarithm of the partition coefficient of the neutral form, usually between octanol and water) is 1.4. In data set [3], this compound showed a Drug uptake of 0.72 nmol/mg.
Consider `CC1(C)Cc2cc3[nH]c(cc4nc(cc5[nH]c(cc1n2)cc5C(=O)NCCN)CC4(C)C)cc3C(=O)NCCN`, for which, in data set [1], the CC50 is 3000 nM. Moreover, in data set [2] (read-out: logP), the logP was -0.5. The Drug uptake was 7.7 nmol/mg in data set [3] and “Active” in data set [4].
Take `CC1(C)Cc2cc3[nH]c(cc4nc(cc5[nH]c(cc1n2)cc5CN(CCO)CCO)CC4(C)C)cc3CN(CCO)CCO`: in data set [1], the CC50 was 100 nM. Moreover, the values for the Drug uptake entry in data set [5], in data set [3] and in data set [4] were “Active”, 8.2 nmol/mg and “Active”, respectively. For the same compound, in data set [2] (read-out: logP), the logP amounted to 2.3.
On to `COCCOCCOCCOCCNCc1cc(CNCCOCCOCCOCCOC)cc(-c2c3nc(cc4[nH]c(cc4-c4ccc(C)cc4)c(OC)c4nc(cc5[nH]c2cc5-c2ccc(C)cc2)C(C)(C)C4)C(C)(C)C3)c1`, for which the CC50 in data set [1] is 500 nM. Moreover, in data set [2] (read-out: logP), the logP was at least 2.2. The compound further yielded a Drug uptake in data set [3] of 3.9 nmol/mg.
Regarding `COCCC(CCOC)c1cc2cc3nc(cc4[nH]c(cc5nc(cc1[nH]2)CC5(C)C)cc4C(CCOC)CCOC)CC3(C)C`, the lipophilicity (logP) in data set [2] (read-out: logP) was at least 2.5. The Drug uptake in data set [3] was determined as 11.7 nmol/mg.
Turning to `CC1(C)Cc2cc3[nH]c(cc4nc(cc5[nH]c(cc1n2)cc5-c1cc(OCCO)cc(OCCO)c1)CC4(C)C)cc3-c1cc(OCCO)cc(OCCO)c1`, in data set [1], the CC50 was found to be 15 nM. Besides, in data set [2] (read-out: logP), the logP was at least 2.2. The same compound registered a Drug uptake in data set [3] of 10.4 nmol/mg.
In the case of `CC1(C)Cc2cc3[nH]c(cc4nc(cc5[nH]c(cc1n2)cc5-c1cc(O)cc(O)c1)CC4(C)C)cc3-c1cc(O)cc(O)c1`, the CC50 in data set [1] is 80 nM. Besides, the Drug uptake entry is “Active” in data set [5], “Active” in data set [6] and 13.5 nmol/mg in data set [3]. Besides, the logP in data set [2] (read-out: logP) is at least 2.5.
As to `CC1(C)Cc2cc3[nH]c(cc4nc(cc5[nH]c(cc1n2)cc5C#CC[N+](C)(C)C)CC4(C)C)cc3C#CC[N+](C)(C)C.[Cl-].[Cl-]`, the CC50 in data set [1] is 2000 nM. Also, the logP in data set [2] (read-out: logP) stood at 0.9. The same compound showed a Drug uptake in data set [3] of 8.2 nmol/mg.
On to `CC1(C)Cc2cc3[nH]c(cc4nc(cc5[nH]c(cc1n2)cc5C(=O)N(CCN)CCN)CC4(C)C)cc3C(=O)N(CCN)CCN`, for which the CC50 in data set [1] turned out to be 800 nM. In data set [2] (read-out: logP), the log partition coefficient (logP) is -1.4. The same compound gave a Drug uptake in data set [3] of 1.8 nmol/mg.
As for `CC1(C)Cc2cc3[nH]c(cc4nc(cc5[nH]c(cc1n2)cc5C(=O)N1CC[N+](C)(C)CC1)CC4(C)C)cc3C(=O)N1CC[N+](C)(C)CC1.[Cl-].[Cl-]`, the CC50 in data set [1] is 800 nM. The compound further gave a logP in data set [2] of -1. This compound displayed a Drug uptake in data set [3] of 1.8 nmol/mg.
With `CC1(C)Cc2cc3[nH]c(cc4nc(cc5[nH]c(cc1n2)cc5C(=O)/C=C/c1cc(O)cc(O)c1)CC4(C)C)cc3C(=O)/C=C/c1cc(O)cc(O)c1`, the CC50 in data set [1] was found to be 200 nM. In data set [2] (read-out: logP), the logP is at least 1.8. In data set [3], this compound had a Drug uptake of 1.8 nmol/mg.
In the case of `COCCN(CCOC)C(=O)c1cc2cc3nc(cc4[nH]c(cc5nc(cc1[nH]2)CC5(C)C)cc4C(=O)N(CCOC)CCOC)CC3(C)C`, the CC50 in data set [1] is 60 nM. Besides, the logP in data set [2] (read-out: logP) was at least 1.9. In data set [3], the Drug uptake is 15 nmol/mg.
